FXN GAA850 act – increases GAA850 frataxin promoter reporter activity. HEK293 lucGAA850 FXN promoter luciferase reporter, 24 h; percent of 10 µM SAHA response. activation, % at 6 µM. 360,000 compounds, 0.56% hits;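 active means activation above the average of all compounds screened plus 3 SD, cutoff fixed separately per campaign, cut at about 7.5% in these data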;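 further: 0% = DMSO wells and 100% = 10 µM SAHA wells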
Hsp70 act – transcriptional activators of Hsp70; HeLa Hsp70 promoter luciferase reporter, luminescence; scaled: vehicle 0, proteasome-inhibitor control 100%; activation, % at 10 µM; 200,000 compounds, 0.04% hits; AID 1203;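 active means activation above the mean across all tested compounds plus 3 SD, cutoff set per campaign, cut at about 5.5% in these data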;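 further: 100% = MG132 at 30 µM as the positive control and 0% = DMSO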
Rad51 HR inh – Rad51 (human) homologous recombination inhibition; Q06609; hRad51 DNA strand exchange, fluorescence dequenching; inhibition, % at 10 µM; 200,000 compounds, 0.085% hits;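 active means inhibition above 40% at the single screening dose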;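 further: 0% = DMSO control wells and 100% = blanks with heterologous ssDNA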
Target sequence (Q06609 whole entry, looked up): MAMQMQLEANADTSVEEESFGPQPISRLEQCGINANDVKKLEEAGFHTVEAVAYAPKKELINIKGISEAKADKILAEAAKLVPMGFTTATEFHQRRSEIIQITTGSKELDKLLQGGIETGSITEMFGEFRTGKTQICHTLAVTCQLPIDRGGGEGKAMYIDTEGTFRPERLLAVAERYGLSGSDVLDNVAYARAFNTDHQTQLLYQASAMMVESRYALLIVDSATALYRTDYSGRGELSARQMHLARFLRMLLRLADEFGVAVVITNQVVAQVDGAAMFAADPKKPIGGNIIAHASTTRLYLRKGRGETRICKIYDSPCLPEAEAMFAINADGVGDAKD
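Test system: preformed human Rad51 ssDNA filaments; also added: Donor/quencher-labelled 47-bp dsDNA substrate; doses: 10 µM final, single point; times: 37 °C 15-min filament assembly, 30-min compound preincubation, 15-min exchange; detection: FRET fluorescence dequenching, excitation 485 nm, emission 520 nm; read-out basis: Fluorescence-based percent inhibition, control- and blank-normalised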
ABHD5 PLIN5 PPI – inhibitors of human ABHD5-perilipin-5 interaction. AID 602281. inhibition, % at 4 µM. Q00G26+Q8WTS1. Split G. princeps luciferase complementation, luminescence, 4 h. 360,000 compounds, 0.78% hits;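 active means inhibition above the mean inhibition across every tested compound plus 3 SD, cut at about 22% in these data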;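 further: 0% = DMSO only wells and the 100% control is not disclosed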
H9c2 TAG inh – reduces triacylglycerol accumulation in H9c2 cells | Nile Red lipid (TAG) fluorescence; cells loaded with 200 µM oleic acid | inhibition, % at 12.5 µM | 230,000 compounds, 0.66% hits;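 active means pattern-corrected inhibition of lipid staining of at least 50% with the nuclear-stain viability signal not falling by more than 50%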;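 further: 0% = DMSO wells and 100% = triacsin C control wells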
HIF activator – HIF pathway transcriptional activation | activation, % at 7.5 µM (by protocol) | U2OS HRE-luciferase reporter, luminescence; normalized: DMSO 0%, desferrioxamine 100% | 300,000 compounds, 0.32% hits;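 active means mean activation of at least 10% of the iron chelator positive control signal, with at least half of replicates also reaching 10%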
GAA30 counter – activates GAA30 frataxin promoter, counter-screen for GAA850 activators | HEK293 lucGAA30 FXN promoter luciferase, 24 h; DMSO = 0%, 5 µM ipriflavone = 100% | activation, % at 6 µM | shares compounds with FXN GAA850 act | 1,900 compounds, 66% hits;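 active means mean activation above the mean of solvent-only control wells plus 3 SD, cut at about 22% in these data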;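 further: counterscreen of GAA850 promoter hits where activity marks nonselective or luminescence artifacts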
FXN GAA850 conf – confirmation of GAA850 frataxin (FXN) promoter activators | shares compounds with FXN GAA850 act | HEK293 lucGAA850 FXN promoter luciferase reporter, 24 h; 100% = activation by SAHA | 1,900 compounds, 86% hits | activation, % at 6 µM | AID 588351;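 active means mean activation above a set limit taken from the primary screen, cut at about 8% in these data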;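 further: 0% = DMSO wells and 100% = 10 µM SAHA wells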
* hit, by the source's call; . = no result shown. An excerpt weighted towards active compounds, which were near 1.9% of everything screened.

SMILES	FXN GAA850 act	Hsp70 act	Rad51 HR inh	ABHD5 PLIN5 PPI	H9c2 TAG inh	HIF activator	GAA30 counter	FXN GAA850 conf
CCc1ccc(-c2cn(C3CCCCC3)c(=S)[nH]2)cc1	8.0*	-0.1	8.0	-12.9	1.4	2.6	58.2*	24.3*
C[C@@]12C(=O)N(CCc3c[nH]c4ccccc34)CC(=O)N1[C@H]1c3ccccc3OC[C@@H]1[C@@H]2c1ccccc1	7.7*	.	.	-3.4	39.6	.	9.6	8.5*
CCc1ccc(-n2cc(-c3ccc([N+](=O)[O-])cc3)[nH]c2=S)cc1	5.1	-0.3	-17.5	-14.5	.	4.8	.	.
CC(C)(C)n1nc2c(c1NC(=O)c1ccc([N+](=O)[O-])cc1)CS(=O)(=O)C2	-1.6	.	.	-0.9	.	0.0	.	.
O=C(COC(=O)Cn1cnc2ccccc21)Nc1ccc2c(c1)C(=O)c1ccccc1C2=O	8.7*	0.1	-0.2	2.9	5.7	1.3	108.0*	46.2*
COc1ccc(NC(=O)C2C(=O)NC3(C)CC2c2ccccc2O3)cc1 (stereo unspecified)	12.9*	-0.2	-0.1	4.8	.	0.3	21.4	7.4
c1ccc2c(c1)nnn2-c1ncnc2sccc12	10.2*	-0.3	1.9	-0.5	-10.7	1.5	93.1*	30.6*
CCCCC1CC2=C(C(=O)OC(C)(C)O2)C(c2ccc(F)cc2)O1 (stereo unspecified)	.	.	.	-6.7	.	.	.	.
O=C(Cc1ccccc1)N[C@@H]1c2ccccc2CC[C@@H]1OCc1ccccc1	-2.5	.	.	-1.0	6.3	.	.	.
O=C(NNC(=S)Nc1ccccc1)c1cccs1	8.3*	0.2	-5.1	4.1	.	3.4	74.4*	28.9*
C=C1CCN([C@H](C(=O)NCc2ccc(OC)cc2)C(C)C)S(=O)(=O)c2ccccc21	0.5	.	10.5	0.7	-12.9	0.1	.	.
O=C(CCN1C(=O)S/C(=C\c2ccccc2)C1=O)N1CCCCC1	1.8	.	.	11.9	.	0.2	.	.
Cc1ccc(O)c(NC(=S)NC(=O)/C=C/c2ccco2)c1	1.2	0.2	-29.4	-2.1	-1.9	5.3	.	.
O=C(c1ccco1)N1CCN(c2ncnc3scc(-c4ccc(Cl)cc4)c23)CC1	-2.9	.	.	6.8	1.7	.	.	.
Cc1c(C)n(-c2ccc(Cl)cc2)c2ncnc(N)c12	1.1	.	.	-1.5	.	-0.6	.	.
COc1ccc(C2(CNC(=O)c3ccc(Br)o3)CCOCC2)cc1	0.1	0.1	-4.3	5.6	-4.1	-0.2	.	.
Cc1ccc(-c2nnc3n2N=C(c2ccc(Br)cc2)CS3)cc1	4.2	-0.3	-4.7	-1.8	.	-0.3	.	.
CN(C)c1ccc(C(=O)/C=C/c2cccnc2)cc1	8.8*	.	.	17.7	.	3.5	119.1*	37.4*
COCCn1c(=NC(=O)CSC(C)=O)sc2cc(OC)ccc21	-0.8	-0.1	6.2	-15.2	-11.4	-0.3	.	.
CC(Sc1nnc(-c2ccc(Cl)cc2)n1N)C(=O)NCC1CCCO1 (stereo unspecified)	1.6	.	.	8.7	4.0	0.3	.	.
C=CCNc1nc(SCC=C)nc2ccsc12	7.9*	-0.3	.	0.1	-26.4	-0.1	21.3	9.7*
CCN(c1ccccc1)S(=O)(=O)c1ccc(C(=O)N(CCCN(C)C)c2nc3cc4c(cc3s2)OCO4)cc1	0.8	.	.	14.7	2.9	-0.5	.	.
O=c1[nH]c2ccccc2nc1/C=C(\O)c1cccs1	11.2*	0.1	-128.2	0.2	-6.6	1.9	115.8*	41.5*
O=C(NCCc1ccc(F)cc1)c1coc(=O)c(Br)c1	10.2*	.	.	2.4	.	1.3	-5.6	17.0*
c1ccc(Cn2cnc3ccccc32)cc1	10.9*	-0.3	-2.7	2.2	.	.	119.8*	44.0*
SMILES	FXN GAA850 act	Hsp70 act	Rad51 HR inh	ABHD5 PLIN5 PPI	H9c2 TAG inh	HIF activator	GAA30 counter	FXN GAA850 conf
C[C@@]12C(=O)N(CC3CCCO3)CC(=O)N1[C@H]1c3ccccc3OC[C@@H]1[C@@H]2c1ccccc1 (stereo partly specified)	12.2*	.	.	3.5	-18.9	.	16.8	14.2*
COc1ccc2c(c1)C(=NO)c1cc(OC)ccc1-2	0.9	-0.5	-4.9	-5.9	-24.6	0.8	.	.
CCN(Cc1ccc(OC)c(F)c1)C(=O)c1cc2ccccc2o1	8.5*	.	.	-5.6	.	-1.2	34.5*	17.5*
CCOC(=O)c1c(C)[nH]c(C(=O)OCC(=O)c2ccccc2)c1C	1.1	.	.	1.2	-78.3	2.1	.	.
Cc1cc(C)cc(-n2c(SC(C)C(=O)NCc3ccc4c(c3)OCO4)nc3ccccc3c2=O)c1 (stereo unspecified)	8.7*	-0.2	-6.0	-5.8	.	-0.8	23.9*	8.2*
CCN1C(=O)[C@H]2[C@@H](c3ccccc3)N3C(=O)N(c4cccc(F)c4)C(=O)[C@@]3(CC(C)C)[C@H]2C1=O	8.8*	.	.	3.5	-15.3	-0.8	25.4*	7.1
Cc1cc(Cl)ccc1OCC(=O)N1CCCN(C(=O)COc2ccc(Cl)cc2C)CC1	9.4*	-0.2	2.3	1.1	.	.	10.9	6.6
COc1ccc(/C=N/OC/C(O)=C(\C#N)c2nc3ccccc3[nH]2)cc1OC	1.3	-0.2	-10.5	4.6	.	-0.1	.	.
CCc1ccccc1Nc1nc(N)nc(CSCC(=O)Nc2ccc(C)c(C)c2)n1	11.9*	-0.2	9.6	2.9	-8.5	-0.2	30.4*	15.5*
CCCCOc1ccc(C(=O)NCC2(c3ccc(OC)cc3)CCOCC2)cc1	16.2*	-0.3	-6.0	6.1	.	-0.2	12.6	6.0
O=S1(=O)CCN(c2ccccc2CC(c2c[nH]c3ccccc23)c2c[nH]c3ccccc23)CC1	16.2*	.	.	5.0	38.8	.	41.6*	21.1*
COC(=O)[C@H](C)NC(=O)NCc1ccccc1F	9.4*	0.2	-1.2	7.0	1.8	0.0	18.4	6.4
CCC(C)N1CCN(C(=O)C2CCN(S(=O)(=O)c3c(C)noc3/C=C/c3ccco3)CC2)CC1 (stereo unspecified)	3.8	.	.	19.8	.	0.8	.	.
CC(=O)Nc1ccc(/C=N/Nc2nc3ccccc3s2)cc1	8.7*	.	1.2	1.6	10.1	1.8	122.8*	35.9*
CCCCCCCC[n+]1cccc(C(=O)N(CC)CC)c1	0.3	0.0	-3.6	0.9	.	0.1	.	.

Source: PubChem (several laboratories)
